pIC50: −log10 of the molar value.
Tests used:
Substance-P receptor [1] = target: T1, Substance-P receptor (Homo sapiens, UniProt P25103); experiment: In vitro inhibition of binding of [125I]Bolton-Hunter SP to Tachykinin receptor 1 in human IM-9 cell line at a concentration of 10 nM; type: cell-based
Procedure, shortened: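 Single-point screen at 10 nM test compound, run in triplicate, measuring displacement of [125I]Bolton-Hunter SP binding on human IM-9 cells expressing NK-1 receptors.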

Substance-P receptor [2] = target: T1, Substance-P receptor; experiment: In vitro inhibition of binding of [125I]Bolton-Hunter SP to Tachykinin receptor 1 in human IM-9 cell line; type: cell-based
[3] = Bioavailability in dog; type: ADME, organism-based, Canis lupus familiaris; details: in vivo
Canis familiaris = species on record: Canis familiaris; experiment: In vitro microsome stability tested in dog liver expressed as percent remaining […]; type: functional; details: Canis lupus familiaris

T1 sequence (P25103 whole entry): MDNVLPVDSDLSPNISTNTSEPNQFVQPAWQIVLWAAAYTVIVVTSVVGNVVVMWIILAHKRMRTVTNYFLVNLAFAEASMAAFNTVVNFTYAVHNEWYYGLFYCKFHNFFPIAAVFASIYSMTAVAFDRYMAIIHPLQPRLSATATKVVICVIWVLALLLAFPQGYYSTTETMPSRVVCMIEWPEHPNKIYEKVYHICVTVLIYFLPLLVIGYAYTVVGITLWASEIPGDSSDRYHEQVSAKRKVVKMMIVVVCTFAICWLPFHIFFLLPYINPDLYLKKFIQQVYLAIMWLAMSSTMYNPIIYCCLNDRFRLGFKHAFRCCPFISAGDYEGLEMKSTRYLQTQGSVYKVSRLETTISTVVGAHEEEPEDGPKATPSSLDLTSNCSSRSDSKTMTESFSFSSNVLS

In the case of COc1ccccc1CN(CC(Cc1c[nH]c2ccccc12)NC(=O)c1ccccc1)C(C)=O (configuration not stated), the inhibition (Substance-P receptor [1]) was 0%.
For CCOCC(=O)NC(Cc1c[nH]c2ccccc12)CN(Cc1ccccc1OC)C(C)=O (configuration not stated), the inhibition (Substance-P receptor [1]) was 4%.
Compound COc1ccccc1CN(CC(Cc1c[nH]c2ccccc12)NC(=O)Cc1ccc(O)cc1)C(C)=O (configuration not stated) has an inhibition (Substance-P receptor [1]) of 25%.
COc1ccc(C(=O)NC(Cc2c[nH]c3ccccc23)CN(Cc2ccccc2OC)C(C)=O)cc1 (configuration not stated) showed an inhibition (Substance-P receptor [1]) of 13%.
For COc1cccc(CC(=O)NC(Cc2c[nH]c3ccccc23)CN(Cc2ccccc2OC)C(C)=O)c1 (configuration not stated), the inhibition (Substance-P receptor [1]) was 22%.
With COc1ccc(CC(=O)NC(Cc2c[nH]c3ccccc23)CN(Cc2ccccc2OC)C(C)=O)cc1 (configuration not stated) the inhibition (Substance-P receptor [1]) was 81% and the pIC50 (Substance-P receptor [2]) was 8.01.
Compound COc1ccccc1CN(CC(Cc1c[nH]c2ccccc12)NC(=O)CSc1ccccn1)C(C)=O (configuration not stated) has an inhibition (Substance-P receptor [1]) of 41% and a pIC50 (Substance-P receptor [2]) of 7.97.
COc1ccccc1CN(CC(Cc1c[nH]c2ccccc12)NC(=O)Cc1ccc2c(c1)OCCO2)C(C)=O (configuration not stated) gave an inhibition (Substance-P receptor [1]) of 46% and a pIC50 (Substance-P receptor [2]) of 8.08.
COc1ccccc1CN(CC(Cc1c[nH]c2ccccc12)NC(=O)Cc1ccccc1Cl)C(C)=O (configuration not stated) showed an inhibition (Substance-P receptor [1]) of 30%.
In the case of COc1ccccc1CN(CC(Cc1c[nH]c2ccccc12)NC(=O)COc1ccc(C(C)=O)cc1)C(C)=O (configuration not stated), the inhibition (Substance-P receptor [1]) was 68% and the pIC50 (Substance-P receptor [2]) was 8.46.
For COc1ccc(OCC(=O)NC(Cc2c[nH]c3ccccc23)CN(Cc2ccccc2OC)C(C)=O)cc1 (configuration not stated), the inhibition (Substance-P receptor [1]) was 52% and the pIC50 (Substance-P receptor [2]) was 7.99.
In the case of COc1ccccc1CN(CC(Cc1c[nH]c2ccccc12)NC(=O)COc1ccc(Cl)cc1)C(C)=O (configuration not stated), the inhibition (Substance-P receptor [1]) was 19%.
In the case of COc1ccc(C(=O)CCC(=O)NC(Cc2c[nH]c3ccccc23)CN(Cc2ccccc2OC)C(C)=O)cc1 (configuration not stated), the inhibition (Substance-P receptor [1]) was 63% and the pIC50 (Substance-P receptor [2]) was 8.48.
Work on COc1ccccc1CN(C[C@@H](Cc1c[nH]c2ccccc12)NC(=O)CN1CCC(N2CCCCC2)CC1)C(C)=O [LANEPITANT] yielded a bioavailability [3] of 9%.
For COc1ccccc1CN(CC(Cc1c[nH]c2ccccc12)NC(=O)Cc1ccccc1)C(C)=O (configuration not stated), the inhibition (Substance-P receptor [1]) was 18%.
CC(=O)N(Cc1ccccc1Cl)C[C@@H](Cc1c[nH]c2ccccc12)NC(=O)COc1ccc(-n2ccnc2)cc1 gave a bioavailability [3] of 36% and a Remaining (Canis familiaris) of 96%.
In the case of COc1ccccc1CN(C[C@@H](Cc1c[nH]c2ccccc12)NC(=O)COc1ccc(-c2csnn2)cc1)C(C)=O, the bioavailability [3] was 47%, the Remaining (Canis familiaris) was 67% and the pIC50 (Substance-P receptor [2]) was 9.01.
Compound COc1cccc(OCC(=O)NC(Cc2c[nH]c3ccccc23)CN(Cc2ccccc2OC)C(C)=O)c1 (configuration not stated) has an inhibition (Substance-P receptor [1]) of 3%.
Compound COc1ccccc1CN(CC(Cc1c[nH]c2ccccc12)NC(=O)CCC(=O)c1ccc(F)cc1)C(C)=O (configuration not stated) has an inhibition (Substance-P receptor [1]) of 66% and a pIC50 (Substance-P receptor [2]) of 8.22.
COc1ccccc1CN(C[C@@H](Cc1c[nH]c2ccccc12)NC(=O)COc1ccc(CO)cc1)C(C)=O showed a bioavailability [3] of 17%, a Remaining (Canis familiaris) of 28% and a pIC50 (Substance-P receptor [2]) of 9.37.
For COc1ccccc1CN(CC(Cc1c[nH]c2ccccc12)NC(=O)COc1ccccc1OC)C(C)=O (configuration not stated), the inhibition (Substance-P receptor [1]) was 42% and the pIC50 (Substance-P receptor [2]) was 7.62.
In the case of COc1ccccc1CN(CC(Cc1c[nH]c2ccccc12)NC(=O)c1ccccc1Cl)C(C)=O (configuration not stated), the inhibition (Substance-P receptor [1]) was 0%.
For COc1ccccc1CN(CC(Cc1c[nH]c2ccccc12)NC(=O)CCc1ccccc1)C(C)=O (configuration not stated), the inhibition (Substance-P receptor [1]) was 20%.
COc1ccccc1CN(CC(Cc1c[nH]c2ccccc12)NC(=O)COc1ccc(O)cc1)C(C)=O (configuration not stated) gave an inhibition (Substance-P receptor [1]) of 59% and a pIC50 (Substance-P receptor [2]) of 8.49.
With COc1ccccc1CN(CC(Cc1c[nH]c2ccccc12)NC(=O)CCC(=O)c1ccc(Cl)cc1)C(C)=O (configuration not stated) the inhibition (Substance-P receptor [1]) was 49%.
With COc1ccccc1CN(CC(Cc1c[nH]c2ccccc12)NC(=O)COc1ccc(CO)cc1)C(C)=O (configuration not stated) the inhibition (Substance-P receptor [1]) was 87% and the pIC50 (Substance-P receptor [2]) was 9.09.
With COc1ccccc1CC(=O)NC(Cc1c[nH]c2ccccc12)CN(Cc1ccccc1OC)C(C)=O (configuration not stated) the inhibition (Substance-P receptor [1]) was 23%.
COc1ccccc1CN(C[C@@H](Cc1c[nH]c2ccccc12)NC(=O)COc1ccc(-n2ccnc2)cc1)C(C)=O showed a bioavailability [3] of 14%, a Remaining (Canis familiaris) of 87% and a pIC50 (Substance-P receptor [2]) of 9.32.
For COc1ccccc1CN(C[C@@H](Cc1c[nH]c2ccccc12)NC(=O)CCC(=O)c1ccccc1)C(C)=O, the inhibition (Substance-P receptor [1]) was 20% and the pIC50 (Substance-P receptor [2]) was 7.47.
